Results as given in ChEMBL document CHEMBL1764985, “Design, synthesis, and evaluation of coumarin-based molecular probes for imaging of myelination” (J Med Chem, 2011).
The source made the active and inactive calls. No cut-off for these calls is given here.

Columns and labels:
[1] = target: Myelin basic protein (Mus musculus) (UniProt P04370); assay: Binding affinity to corpus collosum myelin in central nervous system of mouse […] by fluorescent microscopy; format: tissue-based; conditions: Corpus callosum
[2] = species on record: Mus musculus; assay: Selectivity for mouse white matter myelin over gray matter myelin; format: tissue-based
Outline: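 Mouse brain sections stained with compound at 100 μM. Fluorescence intensity measured in predefined ROIs: part of the corpus callosum (white matter) and a subcortical gray matter region. White/gray intensity ratio calculated; mean ± SD, n = 3.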

[3] = target: Myelin basic protein (Mus musculus) (UniProt P04370); assay: Binding affinity to sciatic nerve myelin in peripheral nervous system of mouse at 100 uM […] by Black gold II staining
[4] = target: Myelin basic protein (Mus musculus) (UniProt P04370); assay: Binding affinity to caudate putamen myelin in mouse by fluorescent microscopy; format: tissue-based
Outline: (§1)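 Wild-type mice given 40 mg/kg via tail vein under anesthesia, then perfused transcardially with saline followed by 4% PFA in PBS. Brain sections imaged by fluorescence microscopy (BP470/40 nm filter) for in situ staining in cerebellum, caudate putamen/striatum and temporal cortex. Same sections co-stained with anti-MBP antibody for comparison.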

[5] = Lipophilicity, log P of the compound; format: physicochemical; conditions: octanol/water
[6] = Half life of the compound in mouse brain; format: ADME, tissue-based
[7] = target: Myelin basic protein (Mus musculus) (UniProt P04370); assay: Binding affinity to temporal cortex myelin in mouse by fluorescent microscopy; format: tissue-based; outline: as §1
[8] = target: Myelin basic protein (Mus musculus) (UniProt P04370); assay: Binding affinity to cerebellum myelin in central nervous system of mouse […] by fluorescent microscopy
[9] = system: Mus musculus; assay: Binding affinity to sciatic nerve myelin in C57BL/6 mouse at 40 mg/kg after 20 mins, iv after 10 mins by fluorescent microscopy; format: functional, organism-based; parameters: dose 40 mg/kg
Outline: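 Eight-week C57BL/6 mice dosed 40 mg/kg by tail vein in saline; saline alone as control. At 10 min, mice anesthetized with isoflurane and sciatic nerves surgically exposed and imaged under a dissection fluorescence microscope (LP 590 filter). Nerves imaged again after perfusion.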

[10] = target: Myelin basic protein (Mus musculus) (UniProt P04370); assay: Binding affinity to corpus collosum myelin in myelin deficient shiverer mouse assessed as myelination levels at 100 uM after 20 mins by fluorescent microscopy relative to control; conditions: Corpus callosum
Outline: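 Frozen 20 μm brain sections from wild-type C57BL/6 and shiverer (C3Fe.SWV-Mbp^shi/J) mice stained with compound at 100 μM, with anti-MBP immunostaining of the same sections. Pixel intensity in a corpus callosum ROI (midline to below cingulum apex) quantified. Wild-type set to 100, shiverer expressed as percentage. Nonpaired Student's t test.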

Sequence of Myelin basic protein (Mus musculus) (P04370 whole entry, the tested form may be a part): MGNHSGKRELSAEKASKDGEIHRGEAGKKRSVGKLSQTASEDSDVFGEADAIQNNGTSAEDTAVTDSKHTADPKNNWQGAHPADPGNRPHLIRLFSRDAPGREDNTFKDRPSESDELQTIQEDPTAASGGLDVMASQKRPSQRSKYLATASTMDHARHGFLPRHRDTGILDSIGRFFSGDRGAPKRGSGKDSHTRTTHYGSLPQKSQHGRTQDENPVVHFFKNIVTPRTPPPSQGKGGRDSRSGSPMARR

SMILES	Activity [1]	also measured
O=c1oc2ccccc2c(O)c1Cc1c(O)c2ccccc2oc1=O	inactive	–
O=c1cc(O)c2ccccc2o1	inactive	–
CCN(CC)c1ccc(-c2ccc3cc(C(=O)c4cccs4)c(=O)oc3c2)cc1	Active	–
CN(C)c1ccc(-c2cc3cc(OCCCF)ccc3oc2=O)cc1	Active	white/gray matter fluorescence ratio [2]: 1.38
CCN(CC)c1ccc(-c2ccc3cc(-c4nc5ccccc5[nH]4)c(=O)oc3c2)cc1	Active	–
O=c1oc2cc(O)ccc2cc1-c1ccccc1	inactive	–
O=c1ccc2ccccc2o1	inactive	–
CC(=O)Oc1ccc2oc(=O)c(-c3ccc(N(C)C)cc3)cc2c1	Active	white/gray matter fluorescence ratio [2]: 1.53
O=c1oc2ccc(F)cc2cc1-c1ccc([N+](=O)[O-])cc1	inactive	–
Nc1cc2ccccc2oc1=O	inactive	–
CN(C)c1ccc2c(C(F)(F)F)cc(=O)oc2c1	inactive	–
Nc1ccc(-c2cc3cc(F)ccc3oc2=O)cc1	Active	–
CN(C)c1ccc(-c2cc3cc(O)ccc3oc2=O)cc1	Active	white/gray matter fluorescence ratio [2]: 1.48
CN(C)c1ccc(-c2cc3ccc(OCCCF)cc3oc2=O)cc1	Active	Activity [3]: Active; white/gray matter fluorescence ratio [2]: 1.54; Activity [4]: Active; logP [5]: 3.82; half-life [6]: 20 min; Activity [7]: Active; Activity [8]: Active; Activity [9]: Active; Activity [10]: 12%
CN(C)c1ccc(-c2cc3ccc(OCCF)cc3oc2=O)cc1	Active	white/gray matter fluorescence ratio [2]: 1.52
COc1ccc2ccc(=O)oc2c1	inactive	–
Nc1ccc(-c2cc3ccccc3oc2=O)cc1	Active	white/gray matter fluorescence ratio [2]: 1.39
O=c1oc2ccccc2cc1-c1ccc([N+](=O)[O-])cc1	inactive	–

SMILES	Activity [1]	also measured
O=c1cc(C(F)(F)F)c2ccc(O)cc2o1	inactive	–
CCN(CC)c1ccc(-c2ccc3cc(-c4ccc([N+](=O)[O-])cc4)c(=O)oc3c2)cc1	Active	–
Nc1ccc2c(C(F)(F)F)cc(=O)oc2c1	inactive	–
O=c1oc2ccccc2cc1O	inactive	–
CN(C)c1ccc(-c2cc3ccc(O)cc3oc2=O)cc1	Active	white/gray matter fluorescence ratio [2]: 1.25
CCN(CC)c1ccc(-c2ccc3cc(-c4nc5ccccc5n4C)c(=O)oc3c2)cc1	Active	–
CCN(CC)c1ccc(-c2ccc3cc(-c4ccc(N)cc4)c(=O)oc3c2)cc1	Active	–
CN(C)c1ccc(-c2cc3cc(OCCF)ccc3oc2=O)cc1	Active	white/gray matter fluorescence ratio [2]: 1.33
Cc1cc(=O)oc2ccccc12	inactive	–
CC(=O)Oc1ccc2cc(-c3ccc(N(C)C)cc3)c(=O)oc2c1	Active	white/gray matter fluorescence ratio [2]: 1.35
Nc1cc(=O)oc2ccccc12	inactive	–
CN(C)c1ccc(-c2cc3cc(F)ccc3oc2=O)cc1	Active	–
Cc1ccc2ccc(=O)oc2c1	inactive	–
CCN(CC)c1ccc(-c2ccc3cc(-c4nc5ccccc5s4)c(=O)oc3c2)cc1	Active	–
O=c1oc2ccccc2cc1-c1ccccc1	inactive	–
CN(C)c1ccc(-c2cc3ccccc3oc2=O)cc1	Active	white/gray matter fluorescence ratio [2]: 1.34
CCN(CC)c1ccc(-c2ccc3cc(-c4ccc(CBr)cc4)c(=O)oc3c2)cc1	Active	–
